Source: PubChem (The Scripps Research Institute Molecular Screening Center)
In the library only some 4.5% were active in any assay of this set; here they are far more common.
OX1R antag-1: OX1R (human) antagonism. O43613. OX1R-expressing cells, FRET antagonist read-out. inhibition, % at 6.6 µM. actives 1.8% (n = 330,000). AID 485270; in the data active = inhibition mostly above about 38%, no sharp cut-off; inactive = mostly below about 40%
CHO parental Ca: signal in parental CHO cells, OX1R antagonist counter-screen; inhibition, % at 5.6 µM; parental CHO-K1, ATP-induced calcium, Fluo-8 fluorescence; actives 0.63% (n = 330,000);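 active = inhibition above that plate's mean sample inhibition plus 3 SD, cut at about 26% in these data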
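Material: parental CHO cells / Compound: single nominal dose of 5.6 µM per compound / Signal: Fluo-8 fluorescence / Replicates: singlicate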
TAAR1 agonist: agonists of human TAAR1; Q96RJ0; CHO RD-HGA16 TAAR1, Fluo-8 calcium fluorescence; vehicle wells 0%, saturating PEA agonist 100%; activation, % at 3 µM; actives 0.99% (n = 360,000);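 active = activation above the mean activation of all test compounds in the run plus 3 SD, cut at about 38% in these data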
Target sequence (Q96RJ0 whole entry, looked up): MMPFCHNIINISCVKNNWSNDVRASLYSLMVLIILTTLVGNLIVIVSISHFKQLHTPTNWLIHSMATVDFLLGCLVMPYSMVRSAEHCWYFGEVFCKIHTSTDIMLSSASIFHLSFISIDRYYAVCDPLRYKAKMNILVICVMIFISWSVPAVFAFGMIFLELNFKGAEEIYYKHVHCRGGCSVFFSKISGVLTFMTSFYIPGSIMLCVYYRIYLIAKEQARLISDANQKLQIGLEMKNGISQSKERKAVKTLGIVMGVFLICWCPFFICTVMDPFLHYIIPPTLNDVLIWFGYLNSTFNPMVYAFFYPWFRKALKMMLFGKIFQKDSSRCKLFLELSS
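System: CHO-derived RD-HGA16 cells with stable Gα16 and human TAAR1 / Times: 17-24 h plating, Fluo-8 75 min 37 °C, 30 min RT / Technique: calcium-sensitive Fluo-8 signal, excitation 470-495, emission 515-575 nm / Measure: % activation relative to PEA EC100 response / Benchmarks: DMSO and PEA EC100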
OX1R antag-2: blocks the human orexin 1 receptor. O43613. CHO/OX1R cells, Fluo-8 calcium fluorescence, orexin A. inhibition, % at 5 µM. actives 0.43% (n = 330,000). AID 434989;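 active = inhibition above its plate's threshold, mean inhibition of all tested compounds on the plate plus 3 SD, cut at about 37% in these data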
GPR7 antagonist: blocks human GPR7 receptor signaling; inhibition, % at 4.4 µM; GPR7-expressing cells, fluorescence antagonist assay; AID 1861; actives 1.1% (n = 290,000); in the data active = inhibition above about 16%, passing the limit was not always enough;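 note: cells stimulated with the agonist NPW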
Target sequence (P48145 whole entry, looked up): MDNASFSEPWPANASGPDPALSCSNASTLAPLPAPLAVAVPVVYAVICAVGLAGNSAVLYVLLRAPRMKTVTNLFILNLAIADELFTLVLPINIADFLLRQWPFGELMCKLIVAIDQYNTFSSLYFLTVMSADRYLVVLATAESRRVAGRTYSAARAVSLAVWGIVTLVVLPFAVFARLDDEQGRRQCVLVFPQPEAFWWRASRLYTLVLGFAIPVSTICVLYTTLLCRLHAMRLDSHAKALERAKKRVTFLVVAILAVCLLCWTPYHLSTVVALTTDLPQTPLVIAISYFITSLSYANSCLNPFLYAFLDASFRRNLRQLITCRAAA
TAAR1 antag: antagonists of human TAAR1; CHO RD-HGA16 TAAR1, Fluo-8 calcium fluorescence, antagonist; inhibition, % at 3 µM; actives 1.5% (n = 360,000);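 active = inhibition above a per-plate cutoff, the mean inhibition of test compounds on that plate plus 3 SD, cut at about 49% in these data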
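Assay system: CHO-derived RD-HGA16 cells stably expressing human TAAR1 plus Gα16. Timing: 140 s kinetic read after compound, 140 s after agonist. Technique: kinetic Fluo-8 calcium fluorescence measurement. Measure: % inhibition of agonist calcium response.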
Large screens that a line does not name were inactive.

Cc1ccc2c(c1)C(=O)N1[C@H]3c4ccccc4OC[C@@H]3[C@H](c3ccccc3)[C@]1(C)C(=O)N2	none (no result: TAAR1 agonist, GPR7 antagonist, TAAR1 antag)
COc1ccc(-c2[nH]c3ccccc3c2SCCNC(=O)c2cc3ccccc3oc2=O)cc1	OX1R antag-1 42
O=C(COC(=O)c1cc([N+](=O)[O-])ccc1N1CCOCC1)c1ccccc1Cl	none
Cn1c2ccsc2c2ncn(Cc3ccccc3F)c(=O)c21	OX1R antag-1 41.7 (no result: GPR7 antagonist)
O=C(CCn1c(=S)[nH]c2ccccc2c1=O)NCCSCc1ccccc1	none
O=C(Nc1cccnc1)c1ccc([N+](=O)[O-])s1	OX1R antag-1 53 (no result: GPR7 antagonist)
COC[C@@H](O)[C@H]1OCc2cc(OC)ccc2[C@@H]1/C=C/c1ccccc1	none (no result: OX1R antag-1, CHO parental Ca, OX1R antag-2, GPR7 antagonist)
COc1ccc(C)cc1NC(=O)C1CCN(S(=O)(=O)c2ccccc2)CC1	none
COc1ccc(-c2cc(C(=O)OCC(=O)N3CCCCC3)c3ccccc3n2)cc1OC	TAAR1 antag 71 (no result: GPR7 antagonist)
O=C(Nc1ccccc1F)c1ccc([N+](=O)[O-])s1	OX1R antag-1 38
Cc1cc(C)c(C)c(SCC(=O)Nc2oc(C)c3c(C)n[nH]c(=O)c23)c1C	none (no result: GPR7 antagonist)
CC(C)C(C(=O)Nc1nccs1)N1C(=O)c2ccccc2C1=O (stereo unspecified)	none
Cc1ccc(NC(=O)Nc2ccc3c(c2)N(C)C(=O)CS3)cc1C	TAAR1 antag 50
O=C(N[C@@H](Cc1ccccc1)C(=O)OCc1ccccc1)c1nc[nH]c1C(=O)N1CCN(c2ccccc2)CC1	TAAR1 antag 52.1 (no result: GPR7 antagonist)
COc1ccccc1C(=O)NNC(=S)NC(=O)c1cc(OC)c(OC)c(OC)c1	none
Cc1nn(C)c(C)c1S(=O)(=O)N(CC(=O)NC1CCCCCC1)c1ccc(C(C)C)cc1	none
CCCCN(C(=O)c1ccc([N+](=O)[O-])s1)c1c(N)n(CCCC)c(=O)[nH]c1=O	OX1R antag-1 62.6 (no result: GPR7 antagonist)
NC1=NC(=O)/C(=C/c2ccccc2OCC(=O)Nc2ccc(F)cc2)S1	none (no result: GPR7 antagonist)
Cc1ccc(-c2csc(N/N=C/c3ccco3)n2)cc1	none
Cc1onc(-c2ccccc2)c1-c1nnc(-c2ccccc2C(F)(F)F)o1	none
Cc1ccc(Sc2cnn(-c3ccccc3)c(=O)c2Cl)cc1	CHO parental Ca 38
CCCN1CCC(=NNc2ccc(S(=O)(=O)N(CC)CC)cc2[N+](=O)[O-])CC1	none
CC1(C(=O)N/N=C/c2ccc([N+](=O)[O-])o2)CC1(Br)Br (stereo unspecified)	OX1R antag-1 73
Cc1ccc(N=Nc2c(N)[nH]n3c(=O)cc(C)nc23)cc1	none
COC(=O)C1CCN(Cc2c(C(=O)N3C[C@@H](C)O[C@@H](C)C3)nc3ccc(Cl)cn23)CC1	none
COc1cc(F)ccc1-c1cc(C(=O)Nc2cc(OC)c(OC)c(OC)c2)[nH]n1	none (no result: OX1R antag-1, CHO parental Ca, OX1R antag-2, GPR7 antagonist)
O=C(NNC(=O)c1cc(-c2cccnc2)nc2ccccc12)Nc1ccc(Cl)cc1	CHO parental Ca 59, TAAR1 antag 82
CCOC(=O)c1c2c(n(Cc3ccccc3)c1C)C(=O)C(=O)c1ccccc1-2	TAAR1 antag 55 (no result: OX1R antag-1, CHO parental Ca, OX1R antag-2, GPR7 antagonist)
COc1ccc(C(C(=O)NCC2CCCO2)N(Cc2ccco2)C(=O)c2snc(C(N)=O)c2N)cc1OC (stereo unspecified)	none
Cc1ccc(NS(=O)(=O)c2ccc(NC(=O)c3ccc(Br)o3)cc2)c(C)c1	CHO parental Ca 35.9
O=C(Nc1nnc(C(F)(F)F)s1)c1ccc(Br)s1	OX1R antag-1 49, CHO parental Ca 26
O=C(Nc1ccc(N2CCCC(O)C2)cc1)c1snc2c(=O)[nH]cnc12 (stereo unspecified)	OX1R antag-1 40
CC(=O)c1ccc(NC(=O)CO/N=C(\C)c2cccs2)cc1	GPR7 antagonist 20
CSc1ccccc1NC(=O)C(=O)c1c[nH]c2ccccc12	OX1R antag-1 48
Cc1ccc(Cn2c(SCC(=O)NCC3CCCO3)nc3c(sc4ccccc43)c2=O)cc1 (stereo unspecified)	none
Cc1ccc2nsnc2c1S(=O)(=O)NCc1ccc2c(c1)OCO2	OX1R antag-1 44
O=C1c2c(O)ccc(O)c2C(=O)c2c(NCCNCCO)ccc(NCCNCCO)c21	OX1R antag-1 64.7 (no result: GPR7 antagonist)
C=CCn1c(SC)nccc1=O	none (no result: OX1R antag-1, CHO parental Ca, OX1R antag-2, GPR7 antagonist)
COc1ccccc1C(=O)NCC(=O)N1CCN(S(=O)(=O)c2ccc3c(c2)OCCO3)CC1	none (no result: GPR7 antagonist)
O=C(CN1CCCCC1)Nc1nnc(-c2ccc([N+](=O)[O-])cc2)s1	OX1R antag-1 58
Cc1ccc(F)c(NC(=O)c2ccc(Cn3cc(Cl)cn3)cc2)c1	GPR7 antagonist 34
CC(C)(C)S(=O)(=O)/C(C#N)=C/c1sccc1C1OCCO1	none
O=C(CN1CCN(Cc2ccccc2)CC1)N=Nc1c(O)[nH]c2ccccc12	none
O=C(COC(=O)c1cc([N+](=O)[O-])ccc1N1CCOCC1)Nc1c(Cl)cccc1Cl	OX1R antag-1 53.7 (no result: GPR7 antagonist)
O=S(=O)(Nc1ccc(F)cc1)c1ccc(S(=O)(=O)N2CCOCC2)cc1	TAAR1 agonist 61 (no result: GPR7 antagonist)
Cc1ccc(-c2csc(NC(=O)c3cc([N+](=O)[O-])ccc3N3CCOCC3)n2)cc1	none
COC(=O)c1sc(-c2ccc(C(C)(C)C)cc2)cc1NC(=O)CSCC(=O)O	TAAR1 antag 49.0
CCOc1ccc(-c2ccc(C3=CC(=O)C[C@H](c4ccc(F)cc4)C3)cc2)cc1	none (no result: OX1R antag-1, CHO parental Ca, OX1R antag-2, GPR7 antagonist)
O=C(COc1ccccc1/C=C1\SC(=S)NC1=O)Nc1ccc(F)cc1	OX1R antag-1 57 (no result: GPR7 antagonist)
Cc1ccc(-n2c(C)cc(C(=O)CSc3nncs3)c2C)cc1	OX1R antag-1 57, OX1R antag-2 92
O=C(Cc1ccc(Cl)cc1)N1CCN(c2ccccc2)CC1	none
CCOc1ccc(N/C(C)=C/C(=O)c2ccc3c(c2)OCCO3)cc1	none
O=C(COC(=O)CCc1ccc(S(=O)(=O)N2CCOCC2)cc1)NCc1ccccc1Cl	none
CNc1c2cccc(C)c2nc2c(C(=O)NCCN(C)C)cccc12	none (no result: OX1R antag-1, CHO parental Ca, OX1R antag-2, GPR7 antagonist)
Cc1cc(/C=N/NC(N)=S)c(C)n1-c1ccc(Cl)c(Cl)c1	TAAR1 antag 50
CC1CC(C)CN(C(=O)COC(=O)c2cc([N+](=O)[O-])ccc2N2CCOCC2)C1 (stereo unspecified)	OX1R antag-1 52.6 (no result: GPR7 antagonist)
O=S(=O)(Nc1ccc2c(c1)OCCO2)c1ccc(F)cc1	TAAR1 agonist 40
Cc1c(NCc2cc(Cl)cc(Cl)c2O)c(=O)n(-c2ccccc2)n1C	none
C[C@H](CO)N1C[C@H](C)[C@@H](CN(C)C(=O)Nc2ccc3c(c2)OCO3)Oc2c(NC(=O)Nc3ccc(C(F)(F)F)cc3)cccc2C1=O	TAAR1 antag 80 (no result: GPR7 antagonist)
Cc1ccc(S(=O)(=O)N2Cc3ccccc3CC2C(=O)Nc2ccc3c(c2)OCO3)cc1 (stereo unspecified)	none
CCc1ccc(N/C(N)=N/c2nc(CSc3ccccn3)cc(=O)[nH]2)cc1	TAAR1 antag 55
